This passage reports Activity results from ChEMBL document CHEMBL1212902, “Efficient synthesis and biological evaluation of demethyl geranylgeranoic acid derivatives” (Bioorg Med Chem, 2010).

In assay [1] the target is T1, Cellular retinoic acid-binding protein 2 (Rattus norvegicus) (UniProt P51673).
T1 sequence (whole entry): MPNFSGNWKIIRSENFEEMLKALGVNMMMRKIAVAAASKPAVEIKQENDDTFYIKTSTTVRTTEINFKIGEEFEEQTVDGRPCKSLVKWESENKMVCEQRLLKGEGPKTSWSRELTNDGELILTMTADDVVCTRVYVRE
Briefly: Transcriptional activation of rat CRABP2 expressed in human MG63 cells coexpressing RXRE at 1 uM after 48 hrs. It is filed as cell-based. The settings on record: MG-63. Put shortly:
(§1)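 MG-63 cells were seeded at 2 × 10^5/well, then transfected using Tfx-50 with an SV40-Luc pGL3 reporter plus pRL-CMV. Cells were treated at 10^-6 M for 2 days. Luciferase was normalised to Renilla and reported as fold versus ethanol control, from at least three repeats with SEM.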

For assay [2], the target named is T2, Retinoic acid receptor beta (Homo sapiens) (UniProt P10826).
T2 sequence (whole entry): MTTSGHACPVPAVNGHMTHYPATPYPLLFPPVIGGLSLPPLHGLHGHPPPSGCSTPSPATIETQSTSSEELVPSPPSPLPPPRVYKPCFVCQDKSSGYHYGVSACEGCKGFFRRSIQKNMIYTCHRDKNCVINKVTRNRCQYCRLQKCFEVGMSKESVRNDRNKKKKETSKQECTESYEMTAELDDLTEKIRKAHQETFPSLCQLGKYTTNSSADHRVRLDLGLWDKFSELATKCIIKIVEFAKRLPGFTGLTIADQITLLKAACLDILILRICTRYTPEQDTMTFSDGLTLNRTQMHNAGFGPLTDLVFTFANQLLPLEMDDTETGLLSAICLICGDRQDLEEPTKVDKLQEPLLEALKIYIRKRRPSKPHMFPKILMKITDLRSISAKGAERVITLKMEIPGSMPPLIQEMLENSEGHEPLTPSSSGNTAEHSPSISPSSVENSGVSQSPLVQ
Kind of assay: Transcriptional activation of human RARbeta expressed in human MG63 cells coexpressing RARE at 1 uM after 48 hrs by luciferase reporter gene assay. It is filed as cell-based. The settings on record: MG-63. Put shortly:
as §1
Background: In a reporter assay the amount or activity of a reporter protein is the signal.

Assay [3] has as its system HL-60. Briefly: Cell cycle arrest in human HL60 cells assessed as accumulation at G0/G1 phase at 25 uM after 24 hrs by flow cytometry. It is filed as functional, cell-based. An outline of the steps: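 HL-60 cells grown in RPMI-1640 with 10% charcoal-stripped FCS and kanamycin at 37 °C in 5% CO2. Cells were exposed at 2.5 × 10^-5 M for 24 h, stained with propidium iodide at 4 °C for 20 min and analysed on a 488 nm flow cytometer. The percentage of cells in G0/G1 is given relative to untreated cells.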
(In general: In flow cytometry, cells or beads pass a laser one at a time.)

For assay [4], the target named is T3, Retinoic acid receptor RXR-alpha (Homo sapiens) (UniProt P19793).
T3 sequence (whole entry): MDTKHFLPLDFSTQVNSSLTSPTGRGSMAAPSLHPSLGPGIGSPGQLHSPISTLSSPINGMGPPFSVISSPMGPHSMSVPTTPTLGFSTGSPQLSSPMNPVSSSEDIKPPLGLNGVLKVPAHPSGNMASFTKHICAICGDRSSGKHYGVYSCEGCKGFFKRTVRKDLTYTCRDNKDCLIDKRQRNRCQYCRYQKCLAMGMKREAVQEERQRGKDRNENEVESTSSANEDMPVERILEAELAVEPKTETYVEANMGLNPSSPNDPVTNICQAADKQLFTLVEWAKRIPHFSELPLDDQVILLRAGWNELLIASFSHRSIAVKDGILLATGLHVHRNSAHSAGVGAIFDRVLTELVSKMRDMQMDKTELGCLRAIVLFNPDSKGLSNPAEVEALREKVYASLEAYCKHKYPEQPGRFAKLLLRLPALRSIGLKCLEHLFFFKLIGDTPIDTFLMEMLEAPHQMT
Kind of assay: Transcriptional activation of Gal4-tagged human RXRalpha expressed in human MG63 cells at 1 uM after 48 hrs. The format is cell-based. Conditions: MG-63. Put shortly: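 Human osteosarcoma MG-63 cells in DMEM with 10% charcoal-stripped FCS were seeded at 2 × 10^5/well the day before transfection. They were cotransfected with human RXR fused to the GAL4 DNA-binding domain, a GAL4-site luciferase reporter and a pRL-CMV control. Cells were then exposed at 10^-6 M for 48 h. Firefly luciferase was normalised to Renilla and expressed as fold over ethanol vehicle, from three experiments with SEM.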

The test system of assay [5] is HL-60. Briefly: Induction of cell differentiation in human HL60 cells assessed as differentiation in to granulocytes. The format is functional, cell-based.
In assay [6] the test system is HL-60. Kind of assay: Antiproliferative activity against human HL60 cells after 24 hrs. The format is functional, cell-based.
Assay [7] concerns HL-60. Briefly: Induction of apoptosis in human HL60 cells after 24 hrs. Conditions: in the assay text read “after 3 days” for “after 24 hrs”. The format is functional, cell-based. Put shortly: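 HL-60 cells were seeded at 10^5 cells/well in RPMI-1640 and treated at 10^-6–10^-4 M. They were propidium iodide-stained and analysed by flow cytometry for cell cycle. Apoptosis is expressed as percent dead cells relative to the total untreated cell count, shown as mean with SEM.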

Calls of active or inactive are those of the source. The calls are words filed in the database; no cut-off is given here.

Regarding `CC(C)=CCC/C(C)=C/CC/C=C/CC/C(C)=C/C(=O)O`, in assay [1], the result was inactive. For the same compound, the result in assay [2] was Active.
Turning to `CC(C)=CCC/C(C)=C/CC/C(C)=C/CC/C=C/C(=O)O`, the outcome in assay [3], in assay [4], in assay [5], in assay [2], in assay [6] and in assay [7] was Active. Further, in assay [1], the outcome was inactive.
As for `CC(C)=CCC/C=C/CC/C(C)=C/CC/C(C)=C/C(=O)O`, in assay [1], the outcome was inactive. Moreover, the result in assay [2] was Active.
The matching figures for `C/C=C/CC/C(C)=C/CC/C(C)=C/CC/C(C)=C/C(=O)O`: “inactive” and “Active”.
